The values below come from ChEMBL document CHEMBL1146056, “Microwave-accelerated synthesis of P1'-extended HIV-1 protease inhibitors encompassing a tertiary alcohol in the transition-state mimicking scaffold” (J Med Chem, 2006).

Where only a bound is given, the exact number is not on record here.

Series [1] has as its system Human immunodeficiency virus 1. In words: Antiviral activity against HIV1 in MT4 cells. Type of series: functional, organism-based. The settings on record: Human immunodeficiency virus 1, MT4. The procedure, abridged:
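HIV-1-infected MT4 cells; antiviral activity reported as EC50 (µM).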

Series [2] relates to MT4. Put plainly: Cytotoxicity against MT4 cells. Type of series: functional. The settings on record: Homo sapiens. Put shortly:
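Cytotoxicity reported as CC50 (µM).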

Series [3] deals with Human immunodeficiency virus type 1 protease (Human immunodeficiency virus 1, UniProt Q72874). Put plainly: Inhibition of HIV1 protease.
Series [4] in a line: Permeability in Caco-2 cells at 10 uM. Type of series: ADME, cell-based. The settings on record: human, read-out: permeability. The procedure, abridged:
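Caco-2 cell monolayer; membrane permeation expressed as apparent permeability Papp (10^-6 cm/s).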
Background: Caco-2 monolayers are a common model of the intestinal barrier.

A short description of series [5]: Intrinsic clearance in human liver microsome at 2 uM. In kind it is ADME. The settings on record: liver microsomes. Put shortly: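 Stability in liver microsome homogenate, expressed as intrinsic clearance (Clint, µL/min/mg).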

The term EC50 denotes the concentration that produces a half-maximal response. A low value points to an effect from little substance. Broadly, the CC50 is the concentration that lowers cell viability or growth by half. Lower therefore signals harm at low concentration. Take `COC(=O)N[C@H](C(=O)NN(Cc1ccc(-c2cc3ccccc3s2)cc1)C[C@@](O)(Cc1ccccc1)C(=O)N[C@H]1c2ccccc2C[C@H]1O)C(C)(C)C`: the EC50 in series [1] was more than 10 µM. Further, the CC50 in series [2] was more than 10 µM.
What is called Ki is the equilibrium dissociation constant of an inhibitor or competing ligand from its target. A low value points to a stronger hold on the target. In series [3], `COC(=O)N[C@H](C(=O)NN(Cc1ccc(-c2cnccn2)cc1)C[C@@](O)(Cc1ccccc1)C(=O)N[C@H]1c2ccccc2C[C@H]1O)C(C)(C)C` came in with a Ki of 0.0021 µM. The same compound had an EC50 in series [1] of 1 µM. Besides, it took 7.8 µM to reach half-maximal cytotoxicity in series [2] (CC50).
In turn, `COC(=O)N[C@H](C(=O)NN(Cc1ccc(C#Cc2ccccc2)cc1)C[C@@](O)(Cc1ccccc1)C(=O)N[C@H]1c2ccccc2C[C@H]1O)C(C)(C)C` came in with a Ki in series [3] of 0.015 µM. This compound returned a half-maximal effective concentration (EC50) in series [1] of more than 10 µM. In series [2], this compound yielded a CC50 of more than 10 µM.
`COC(=O)N[C@H](C(=O)NN(Cc1ccc(-c2ccncc2)cc1)C[C@@](O)(Cc1ccccc1)C(=O)N[C@H]1c2ccccc2C[C@H]1O)C(C)(C)C` returned an EC50 in series [1] of 0.22 µM. In series [2], the CC50 is more than 10 µM.
On to `COC(=O)N[C@H](C(=O)NN(Cc1ccc(C#Cc2ccccn2)cc1)C[C@@](O)(Cc1ccccc1)C(=O)N[C@H]1c2ccccc2C[C@H]1O)C(C)(C)C`, for which the Ki in series [3] is 0.009 µM. The EC50 in series [1] is 1 µM. The same compound returned a CC50 in series [2] of 4.9 µM.
`COC(=O)N[C@H](C(=O)NN(Cc1ccc(Br)cc1)C[C@@](O)(Cc1ccccc1)C(=O)N[C@H]1c2ccccc2C[C@H]1O)C(C)(C)C` returned a concentration for a half-maximal effect (EC50) in series [1] of 1.1 µM. The same compound displayed a CC50 in series [2] of more than 10 µM.
Consider `COC(=O)N[C@H](C(=O)NN(Cc1cccc(C#Cc2ccccn2)c1)C[C@@](O)(Cc1ccccc1)C(=O)N[C@H]1c2ccccc2C[C@H]1O)C(C)(C)C`, for which, in series [3], the inhibition constant (Ki) was determined as 0.022 µM. This compound also came in with an EC50 in series [1] of more than 10 µM. The compound also showed a cytotoxic concentration (CC50) in series [2] of more than 10 µM.
In series [1], `COC(=O)N[C@H](C(=O)NN(Cc1ccc(-c2ccccn2)cc1)C[C@@](O)(Cc1ccccc1)C(=O)N[C@H]1c2ccccc2C[C@H]1O)C(C)(C)C` displayed an EC50 of 0.9 µM. Moreover, the CC50 in series [2] was more than 10 µM.
The microsomal CLint is a measure of how fast metabolising enzymes remove a compound, apart from limits set by blood flow. Low values mean slow turnover, high ones rapid turnover. Compound `COC(=O)N[C@H](C(=O)NN(Cc1cccc(-c2cccnc2)c1)C[C@@](O)(Cc1ccccc1)C(=O)N[C@H]1c2ccccc2C[C@H]1O)C(C)(C)C` registered an inhibition constant Ki in series [3] of 0.012 µM. This compound showed an EC50 in series [1] of more than 10 µM. The compound further had a 50% cytotoxic concentration (CC50) in series [2] of 6.8 µM. In addition, the Papp at 10 µM in series [4] was 11 ×10⁻⁶ cm/s. Also, the microsomal CLint at 2 µM in series [5] worked out at 190 µL/min/mg.
`COC(=O)N[C@H](C(=O)NN(Cc1cccc(C#Cc2cccnc2)c1)C[C@@](O)(Cc1ccccc1)C(=O)N[C@H]1c2ccccc2C[C@H]1O)C(C)(C)C`: the Ki in series [3] came to 0.018 µM. In series [1], this compound came in with a concentration for a half-maximal effect (EC50) of more than 10 µM. Moreover, the CC50 in series [2] is more than 10 µM.
Consider `COC(=O)N[C@H](C(=O)NN(Cc1ccc(-c2c(C)noc2C)cc1)C[C@@](O)(Cc1ccccc1)C(=O)N[C@H]1c2ccccc2C[C@H]1O)C(C)(C)C`, for which the Ki in series [3] stood at 0.0038 µM. Besides, the midpoint of the response in series [1], the EC50, lay at 1.1 µM. For the same compound, in series [2], the CC50 is more than 10 µM.
`COC(=O)N[C@H](C(=O)NN(Cc1ccc(-c2ccccc2)cc1)C[C@@](O)(Cc1ccccc1)C(=O)N[C@H]1c2ccccc2C[C@H]1O)C(C)(C)C`: the EC50 in series [1] was 0.7 µM. For the same compound, in series [2], the half-maximal cytotoxic concentration (CC50) is more than 10 µM.
Regarding `COC(=O)N[C@H](C(=O)NN(Cc1ccc(-c2cccnc2)cc1)C[C@@](O)(Cc1ccccc1)C(=O)N[C@H]1c2ccccc2C[C@H]1O)C(C)(C)C`, the EC50 in series [1] was 0.18 µM. The 50% cytotoxic concentration (CC50) in series [2] was more than 10 µM. The Papp at 10 µM in series [4] was 33 ×10⁻⁶ cm/s. In addition, the microsomal CLint at 2 µM in series [5] turned out to be 154 µL/min/mg.
On to `COC(=O)N[C@H](C(=O)NN(Cc1cccc(-c2ccccc2)c1)C[C@@](O)(Cc1ccccc1)C(=O)N[C@H]1c2ccccc2C[C@H]1O)C(C)(C)C`, for which affinity in series [3] was put at a Ki of 0.023 µM. The concentration giving a half-maximal response (EC50) in series [1] is more than 10 µM. The compound also came in with a CC50 in series [2] of more than 10 µM.
Turning to `COC(=O)N[C@H](C(=O)NN(Cc1ccc(/C=C/c2ccccc2)cc1)C[C@@](O)(Cc1ccccc1)C(=O)N[C@H]1c2ccccc2C[C@H]1O)C(C)(C)C`, the EC50 in series [1] is more than 10 µM. The compound also registered a half-maximal cytotoxic concentration (CC50) in series [2] of more than 10 µM.
The compound `COC(=O)N[C@H](C(=O)NN(Cc1cccc(-c2ccccn2)c1)C[C@@](O)(Cc1ccccc1)C(=O)N[C@H]1c2ccccc2C[C@H]1O)C(C)(C)C` displayed a Ki in series [3] of 0.015 µM. This compound returned an EC50 in series [1] of more than 10 µM. Moreover, the midpoint of cytotoxicity in series [2], the CC50, lay at 4.4 µM.
Taken in the same sequence, the figures for `COC(=O)N[C@H](C(=O)NN(Cc1cccc(/C=C/c2ccccc2)c1)C[C@@](O)(Cc1ccccc1)C(=O)N[C@H]1c2ccccc2C[C@H]1O)C(C)(C)C` were 0.014 µM, more than 10 µM and more than 10 µM.
Taken in the same sequence, the figures for `COC(=O)N[C@H](C(=O)NN(Cc1cccc(Br)c1)C[C@@](O)(Cc1ccccc1)C(=O)N[C@H]1c2ccccc2C[C@H]1O)C(C)(C)C` were 0.018 µM, 3.3 µM and more than 10 µM.
For `COC(=O)N[C@H](C(=O)NN(Cc1cccc(-c2ccncc2)c1)C[C@@](O)(Cc1ccccc1)C(=O)N[C@H]1c2ccccc2C[C@H]1O)C(C)(C)C`, in series [3], the Ki amounted to 0.093 µM. Besides, the EC50 in series [1] turned out to be 2 µM. In addition, the CC50 in series [2] is more than 10 µM.
`COC(=O)N[C@H](C(=O)NN(Cc1cccc(C#Cc2ccccc2)c1)C[C@@](O)(Cc1ccccc1)C(=O)N[C@H]1c2ccccc2C[C@H]1O)C(C)(C)C`: in series [3], the Ki amounted to 0.023 µM. In series [1], this compound displayed an EC50 of more than 10 µM. Moreover, in series [2], the CC50 was more than 10 µM.
Regarding `COC(=O)N[C@H](C(=O)NN(Cc1ccc(C#Cc2cccnc2)cc1)C[C@@](O)(Cc1ccccc1)C(=O)N[C@H]1c2ccccc2C[C@H]1O)C(C)(C)C`, the inhibitory constant (Ki) in series [3] stood at 0.0078 µM. This compound returned an EC50 in series [1] of 0.75 µM. Further, in series [2], the cytotoxic concentration (CC50) is more than 10 µM.
Taken in the same sequence, the figures for `COC(=O)N[C@H](C(=O)NN(Cc1ccc(-c2ccc3c(c2)OCO3)cc1)C[C@@](O)(Cc1ccccc1)C(=O)N[C@H]1c2ccccc2C[C@H]1O)C(C)(C)C` were 0.011 µM, 1 µM and more than 10 µM.
